ChEMBL document CHEMBL4152363, “Andrographolide derivative as STAT3 inhibitor that protects acute liver damage in mice” (Bioorg Med Chem, 2018)
Calls of active or inactive are those of the source. The rule behind the calls is not given here.

What was measured:
[1] = biological target: T1, Signal transducer and activator of transcription 3 (Homo sapiens, UniProt P40763); assay: Inhibition of […] activation in human AD293 cells incubated […] for 16 hrs followed by compound addition measured after 4 hrs by luciferase reporter gene assay; format: cell-based
T1 sequence (P40763 whole entry): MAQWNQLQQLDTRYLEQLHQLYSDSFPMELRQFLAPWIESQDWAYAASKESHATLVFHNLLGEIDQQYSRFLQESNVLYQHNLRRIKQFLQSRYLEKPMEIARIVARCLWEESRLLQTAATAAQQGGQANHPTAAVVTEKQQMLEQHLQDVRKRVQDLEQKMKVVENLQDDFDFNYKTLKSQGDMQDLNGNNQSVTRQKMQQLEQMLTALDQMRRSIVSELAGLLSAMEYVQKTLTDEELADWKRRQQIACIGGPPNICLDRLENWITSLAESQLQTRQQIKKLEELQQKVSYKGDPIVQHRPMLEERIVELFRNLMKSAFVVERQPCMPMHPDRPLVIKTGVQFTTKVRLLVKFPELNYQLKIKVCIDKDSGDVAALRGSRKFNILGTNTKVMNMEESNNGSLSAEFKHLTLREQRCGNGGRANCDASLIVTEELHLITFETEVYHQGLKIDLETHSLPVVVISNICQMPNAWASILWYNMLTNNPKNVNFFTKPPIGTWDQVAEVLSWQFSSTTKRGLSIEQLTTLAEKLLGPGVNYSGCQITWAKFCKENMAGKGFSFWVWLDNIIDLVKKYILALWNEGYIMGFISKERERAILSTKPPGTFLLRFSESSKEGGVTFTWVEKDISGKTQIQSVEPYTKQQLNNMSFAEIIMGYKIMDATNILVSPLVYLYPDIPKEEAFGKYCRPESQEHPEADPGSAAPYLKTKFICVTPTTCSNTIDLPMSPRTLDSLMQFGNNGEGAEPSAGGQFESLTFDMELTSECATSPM

[2] = biological target: T1, Signal transducer and activator of transcription 3; assay: Inhibition of DNA binding activity of STAT3 in human AD293 cells up to 40 uM; format: cell-based
Procedure, shortened: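 STAT3 DNA binding measured with TransAM STAT family ELISA kit per manufacturer; competition control with threefold free oligo; mean ± SD of three separate experiments.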

[3] = biological target: T1, Signal transducer and activator of transcription 3; assay: Inhibition of IFNgamma-stimulated STAT3 activation in human HeLa cells incubated with IFNgamma for 16 hrs followed by compound addition measured after 24 hrs by luciferase reporter gene assay; format: cell-based
Procedure, shortened: (§1)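 AD-293 or HeLa cells in DMEM/10% FBS stimulated with 20 pg/mL IFN-γ; compound treatment 24 h; luciferase activity measured in cell extracts; EC50 derived.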

[4] = biological target: T1, Signal transducer and activator of transcription 3; assay: Inhibition of IFNgamma-stimulated STAT3 activation in human AD293 cells incubated with IFNgamma for 16 hrs followed by compound addition measured after 24 hrs by luciferase reporter gene assay; format: cell-based; procedure, shortened: as §1
[5] = test system: Mus musculus; assay: Antiinflammatory activity in CCL4-induced acute liver damage Balb/c mouse model assessed as decrease in serum IL-6 levels at 30 mg/kg, po qd for 7 days measured after 16 hrs post CCL4 challenge; format: functional, organism-based
Procedure, shortened: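 BalB/C males dosed orally 30 mg/kg daily for 7 days, then sc CCl4 (40% in olive oil, 10 ml/kg); serum collected 16 h post-CCl4 after CO2 anaesthesia, stored at −70 °C until IL-6, MCP-1 or TGF-β analysis; n=5.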

[6] = test system: HeLa; assay: Cytotoxicity against human HeLa cells; format: cell-based
Procedure, shortened: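 AD-293 or HeLa cells grown in high-glucose DMEM with 10% FBS and 1% penicillin-streptomycin; compound exposure 24 h; cytotoxicity reported as CC10.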

[7] = test system: Mus musculus; assay: Reduction in SMAD4 mRNA expression level in liver of CCL4-induced acute liver damage in Balb/c mouse at 30 mg/kg, po qd for 7 days measured after 16 hrs post CCL4 challenge by qRT-PCR method; format: functional, organism-based
Procedure, shortened: (§2)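 Mice given 30 mg/kg orally once daily 7 days before sc CCl4 (40% in olive oil, 10 ml/kg); livers harvested 16 h later, PBS-washed, stored at −70 °C for RNA extraction and transcript quantification; n=5, two independent experiments.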

[8] = test system: Mus musculus; assay: Toxicity in Balb/c mouse assessed as change in body weight at 30 mg/kg, po qd for 7 days; format: organism-based; details: in vivo, 168 h
Procedure, shortened: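 Male BalB/C mice (20–25 g, 6–8 weeks, 1-week acclimation) dosed orally 30 mg/kg once daily 7 days, then subcutaneous CCl4 (40% in olive oil, 10 ml/kg); body weight tracked during treatment; S.E.M.; two independent experiments, n=5.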

[9] = biological target: T2, Signal transducer and activator of transcription 1-alpha/beta (Homo sapiens) (UniProt P42224); assay: Inhibition of IFNgamma-stimulated STAT1 phosphorylation at Tyr701 residues in human AD293 cell lysates incubated with IFNgamma followed by compound addition at 10 uM by Western blot analysis
T2 sequence (whole entry): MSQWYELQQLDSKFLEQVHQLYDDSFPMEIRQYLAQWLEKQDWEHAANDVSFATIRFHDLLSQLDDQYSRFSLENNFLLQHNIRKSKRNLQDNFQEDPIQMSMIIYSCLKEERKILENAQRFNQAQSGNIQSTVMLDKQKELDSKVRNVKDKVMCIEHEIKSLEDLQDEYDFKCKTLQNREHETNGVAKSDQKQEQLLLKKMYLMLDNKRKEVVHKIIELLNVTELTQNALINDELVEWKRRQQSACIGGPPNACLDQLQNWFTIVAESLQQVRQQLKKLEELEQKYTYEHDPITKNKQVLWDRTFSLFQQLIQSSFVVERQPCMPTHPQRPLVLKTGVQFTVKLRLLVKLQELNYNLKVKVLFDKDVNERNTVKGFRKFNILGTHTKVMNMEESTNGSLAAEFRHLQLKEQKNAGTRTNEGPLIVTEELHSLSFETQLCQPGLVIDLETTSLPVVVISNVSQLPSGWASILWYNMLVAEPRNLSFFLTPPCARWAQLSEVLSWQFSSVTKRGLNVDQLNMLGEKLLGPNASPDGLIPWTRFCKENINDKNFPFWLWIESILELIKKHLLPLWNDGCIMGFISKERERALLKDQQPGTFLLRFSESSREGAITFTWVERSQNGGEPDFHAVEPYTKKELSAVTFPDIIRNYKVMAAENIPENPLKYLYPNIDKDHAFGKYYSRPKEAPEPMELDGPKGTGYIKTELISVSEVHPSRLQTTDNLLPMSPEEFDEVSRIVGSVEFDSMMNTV
Procedure, shortened: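 AD-293 cells treated with 1 μg/mL IFN-γ alone or with compounds at 10 μM; phospho- and total STAT1 and STAT3 assessed by western blot; representative of at least three independent experiments.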

[10] = test system: Mus musculus; assay: Reduction in serum AST level in CCL4-induced acute liver damage in Balb/c mouse at 30 mg/kg, po qd for 7 days measured after 16 hrs post CCL4 challenge […]; format: functional, organism-based
[11] = biological target: T1, Signal transducer and activator of transcription 3; assay: Inhibition of IFNgamma-stimulated GFP/FLAG-tagged STAT3 dimerization in human AD293 cells at 10 uM incubated for 6 hrs by Western blot analysis; format: cell-based
Procedure, shortened: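 AD-293 cells co-transfected 48 h with GFP- and FLAG-tagged STAT3 plasmids, then IFN-γ with or without compound for 6 h; 100 μg lysate (RIPA) immunoprecipitated with anti-FLAG and protein G beads; blots probed for GFP and FLAG, chemiluminescent detection.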

[12] = test system: Mus musculus; assay: Reduction in Col1a1 mRNA expression level in CCL4-induced acute liver damage in Balb/c mouse at 30 mg/kg, po qd for 7 days measured after 16 hrs post CCL4 challenge by qRT-PCR method; format: functional, organism-based; procedure, shortened: as §2
[13] = test system: Mus musculus; assay: Antifibrotic activity in CCL4-induced acute liver damage Balb/c mouse model assessed as decrease in collagen deposition in liver at 30 mg/kg, po qd for 7 days measured after 16 hrs post CCL4 challenge by masson trichome staining based assay; format: functional, organism-based
Procedure, shortened: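 Male BalB/C mice given oral 30 mg/kg daily for 7 days, then sc CCl4 (40% in olive oil, 10 ml/kg); sacrificed 16 h later; livers fixed in 10% formaldehyde, paraffin sections stained with H&E or Masson's trichrome, light microscopy, ≥3 sections per liver; n=5, two experiments.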

## CC(C)(C)[Si](C)(C)O[C@@H]1COC(=O)/C1=C/C[C@@H]1[C@]2(CC[C@H]3[C@@]1(C)CCC(=O)[C@@]3(C)CO)CO2
[1]
  EC50: > 10 µM
[2]
  inhibition: inactive
[3]
  EC50: 5.9 µM
[4]
  EC50: 5.99 µM
[5]
  Activity: Active
[6]
  CC10: > 10 µM
[7]
  Activity: inactive
[8]
  Activity: Non-Toxic
[9]
  inhibition: inactive
[10]
  Activity: inactive
[11]
  inhibition: Active
[12]
  Activity: inactive
[13]
  Activity: Active
